This is an account of results in ChEMBL document CHEMBL3867435, “Chemical Constituents of Mangifera indica and Their Antiausterity Activity against the PANC-1 Human Pancreatic Cancer Cell Line” (J Nat Prod, 2016).

Data set [1] can be described thus: Induction of cell death in human PANC1 cells in nutrient-deprived medium at 5 uM up to 24 hrs by phase contrast microscopic method. The format is functional, PANC-1. An outline of the steps:
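PANC-1 cells from the Riken bank, grown in DMEM with 10% FBS, were plated at 3.0 × 10^6 per 35 mm dish and left to attach overnight in complete medium. After two PBS washes they were treated in nutrient-deprived medium (inorganic salts, 25 mM HEPES pH 7.4, MEM vitamins; no glucose, amino acids or serum). Cells were kept in a stage-top incubator at 37 °C and 5% CO2, with phase-contrast images every 5 min.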

The test system of data set [2] is PANC-1. Description: Induction of morphological changes in human PANC1 cells in nutrient-deprived medium at 5 uM measured after 6 hrs by phase contrast microscopic method. The format is functional, cell-based. In outline:
(§1)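 Cells (3.0 × 10^6) plated in 35 mm dishes and attached overnight in complete medium. Washed twice with PBS, then treated at 5 μM in NDM. Held in a stage-top incubator at 37 °C, 5% CO2, with phase-contrast images taken every 5 min for 48 h.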

In data set [3] the test system is PANC-1. Nature of the data set: Induction of morphological changes in human PANC1 cells in nutrient-deprived medium assessed as plasma membrane blebbing at 5 uM measured after 9 hrs by phase contrast microscopic method. The format is functional, cell-based. An outline of the steps:
as §1

Data set [4] concerns PANC-1. Nature of the data set: (§2) Antiausteritic activity against human PANC1 cells in nutrient-deprived medium measured after 24 hrs by WST8 assay. The format is functional. An outline of the steps: (§3)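 PANC-1 (Riken BRC) kept in DMEM + 10% FBS, 37 °C, 5% CO2. Seeded 1.5 × 10^4/well, 24 h in fresh DMEM, washed twice with PBS. Serial dilutions then given in DMEM or in NDM (salts, MEM vitamins, 25 mM HEPES, pH 7.4, no glucose/amino acids/serum) for 24 h. Viability read with 10% WST-8 in DMEM, 3 h, A450, vs control and blank; mean of three wells.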

A short description of data set [5]: as §2. The class given is functional, PANC-1. In outline:
as §3

Data set [6] has as its system PANC-1. Description: Induction of morphological changes in human PANC1 cells in nutrient-deprived medium at 10 uM measured after 24 hrs by acridine orange/ethidium bromide-staining based fluorescence microscopy. The format is functional, cell-based. In outline: (§4)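 After 24 h attachment (1.5 × 10^4/well, DMEM or RPMI-1640), cells were PBS-washed twice and exposed 24 h to compound in NDM (NDM alone as control). EB/AO reagent added for 5 min. Imaged at 20× in fluorescent and phase-contrast modes: green (AO) marks live cells, red (EB) marks dead cells.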

A short description of data set [7]: Cytotoxicity against human PANC1 cells in Dulbecco's modified Eagle medium measured after 24 hrs by WST8 assay. The format is toxicity, cell-based. The settings on record: panc-1, 24 h. In outline:
as §3
On the technique in general: Tetrazolium assays rely on reduction of a dye to a coloured formazan, in cell work by metabolically active cells.

In data set [8] the test system is PANC-1. Nature of the data set: Induction of cell death in human PANC1 cells in nutrient-deprived medium at 10 uM measured after 24 hrs by acridine orange/ethidium bromide-staining based fluorescence microscopy. The format is functional. In outline:
as §4

Data set [9] relates to PANC-1. Description: Inhibition of mobility in human PANC1 cells in nutrient-deprived medium at 5 uM measured after 6 hrs by phase contrast microscopic method. The format is functional, cell-based. An outline of the steps: as §1
Data set [10] deals with PANC-1. Description: Induction of cell death in human PANC1 cells in nutrient-deprived medium at 5 uM after 48 hrs by phase contrast microscopic method. The format is functional, cell-based. In outline:
as §1

Each structure is given as a SMILES string. Calls of active or inactive are those of the source. The rule behind the calls is not given here. Bounds are passed on as bounds.

With `C=C(CC[C@@H](C)[C@H]1CC[C@@]2(C)[C@@H]3CC[C@H]4C(C)(C)[C@H](O)CC[C@@]45C[C@@]35CC[C@]12C)[C@@H](C)C(=O)O`, the figures for the Activity (in [1]; with PANC-1 [4]; in data set [7]) were greater than 50%, “Dose-dependent effect” and “Non-Toxic”, respectively. Further, the result in the data set on PANC-1 [2], in the data set with PANC-1 [3], in the data set on PANC-1 [6], with PANC-1 [8] and in the data set with PANC-1 [10] was Active. This molecule displayed a PC50 in [5] of 4.8 µM. Moreover, the inhibition result in the data set on PANC-1 [9] is “Active”.

For `CCCC/C=C\CCCCCCCCCCCC(=O)O[C@H]1CC[C@]23C[C@]24CC[C@]2(C)[C@@H]([C@H](C)CC/C=C(\C)C(=O)O)CC[C@@]2(C)[C@@H]4CC[C@H]3C1(C)C`, in data set [5], the PC50 was found to be 69.6 µM. For the same molecule, the Activity entry in data set [7] was “Non-Toxic”.

In data set [5], `C[C@H](CC/C=C(\CO)C(=O)O)[C@H]1CC[C@@]2(C)[C@@H]3CC[C@H]4C(C)(C)C(=O)CC[C@@]45C[C@@]35CC[C@]12C` yielded a PC50 greater than 100 µM. In data set [7], the Activity entry is “Non-Toxic”.

`COc1cc(C[C@H]2C(=O)OC[C@@H]2Cc2ccc(OC)c(OC)c2)ccc1O` [ARCTIGENIN] came in with a PC50 in data set [5] of 0.8 µM.

Take `C=C(CC[C@@H](C)[C@H]1CC[C@@]2(C)[C@@H]3CC[C@H]4C(C)(C)[C@@H](O)CC[C@@]45C[C@@]35CC[C@]12C)C(C)CO` (stereo not given in full): the PC50 in data set [5] is greater than 100 µM. The Activity result in data set [7] was “Non-Toxic”.

`C=C(CC[C@@H](C)[C@H]1CC[C@@]2(C)[C@@H]3CC[C@H]4C(C)(C)[C@@H](O)CC[C@@]45C[C@@]35CC[C@]12C)[C@@H](C)C(=O)O` came in with a PC50 in data set [5] greater than 100 µM. Further, the Activity result in data set [7] is “Non-Toxic”.

Consider `C=C(CC[C@@H](C)[C@H]1CC[C@@]2(C)[C@@H]3CC[C@H]4C(C)(C)[C@@H](OC(C)=O)CC[C@@]45C[C@@]35CC[C@]12C)C(C)C(=O)O` (stereo not given in full), for which the Activity result in the data set on PANC-1 [4] was “Dose-dependent effect”; in data set [7], “Non-Toxic”. For the same molecule, the PC50 in data set [5] amounted to 11 µM.

Turning to `COc1cc(O)c(C(=O)c2ccc(O)cc2)c(O)c1[C@@H]1O[C@H](CO)[C@@H](O)[C@H](O)[C@H]1OC(=O)c1ccc(O)cc1`, in data set [5], the PC50 was greater than 100 µM. In addition, in data set [7], the Activity result is on record as “Non-Toxic”.

In turn, `C[C@H](CC/C=C(\CO)C(=O)O)[C@H]1CC[C@@]2(C)[C@@H]3CC[C@H]4C(C)(C)[C@@H](O)CC[C@@]45C[C@@]35CC[C@]12C` yielded a PC50 in [5] of 52.1 µM. Besides, in [7], the Activity entry was “Non-Toxic”.

`Nc1ccn([C@@H]2O[C@H](CO)[C@@H](O)C2(F)F)c(=O)n1` [GEMCITABINE] came in with a PC50 in data set [5] greater than 100 µM.

For the molecule `COc1cc(O)c(C(=O)c2ccc(O)cc2)c(O)c1[C@@H]1O[C@H](CO)[C@@H](O)[C@H](O)[C@H]1O`, in [5], the PC50 is greater than 100 µM. The Activity result in data set [7] is “Non-Toxic”.

`C=C(CC[C@@H](C)[C@H]1CC[C@@]2(C)[C@@H]3CC[C@H]4C(C)(C)C(=O)CC[C@@]45C[C@@]35CC[C@]12C)[C@@H](C)C(=O)O` registered a PC50 in [5] of 44.2 µM. In addition, the Activity result in data set [7] is “Non-Toxic”.

In the case of `C/C(=C\CC[C@@H](C)[C@H]1CC[C@@]2(C)[C@@H]3CC[C@H]4C(C)(C)[C@@H](O)CC[C@@]45C[C@@]35CC[C@]12C)C(=O)O` [MANGIFEROLIC ACID], the PC50 in data set [5] is greater than 100 µM. The Activity result in data set [7] was “Non-Toxic”.

In the case of `C=C(CC[C@@H](C)[C@H]1CC[C@@]2(C)[C@@H]3CC[C@H]4C(C)(C)C(=O)CC[C@@]45C[C@@]35CC[C@]12C)[C@@H](C)C(=O)OC`, in [5], the PC50 worked out at 22.8 µM. Also, the Activity entry in data set [7] was “Non-Toxic”.

In data set [5], `O=c1[nH]cc(F)c(=O)[nH]1` [FLUOROURACIL] yielded a PC50 greater than 200 µM.

`COc1cc(O)c(C(=O)c2ccc(O)cc2)c(O)c1` came in with a PC50 in data set [5] greater than 100 µM. Besides, the Activity result in data set [7] is reported as “Non-Toxic”.

`C/C(=C\CC[C@@H](C)[C@H]1CC[C@@]2(C)[C@@H]3CC[C@H]4C(C)(C)C(=O)CC[C@@]45C[C@@]35CC[C@]12C)C(=O)O` [MANGIFERONIC ACID] displayed a PC50 in data set [5] greater than 100 µM. Further, the Activity result in [7] is recorded as “Non-Toxic”.

On to `C/C(=C\C(O)C[C@@H](C)[C@H]1CC[C@@]2(C)[C@@H]3CC[C@H]4C(C)(C)[C@@H](O)CC[C@@]45C[C@@]35CC[C@]12C)C(=O)O` (stereo not given in full), for which the PC50 in [5] was greater than 100 µM. The Activity entry in data set [7] was “Non-Toxic”.

Take `O=c1c2cc(O)c(O)cc2oc2cc(O)c([C@@H]3O[C@H](CO)[C@@H](O)[C@H](O)[C@H]3O)c(O)c12` [MANGIFERIN]: the PC50 in data set [5] was greater than 100 µM. In addition, the Activity result in [7] is “Non-Toxic”.

As to `COc1cc(O)c(C(=O)c2ccc(O)cc2)c(O[C@@H]2O[C@H](CO)[C@@H](O)[C@H](O)[C@H]2O)c1` [MAHKOSIDE A], the PC50 in data set [5] is greater than 100 µM. Besides, in [7], the Activity entry was “Non-Toxic”.

As to `C/C(=C\C(O)C[C@@H](C)[C@H]1CC[C@@]2(C)[C@@H]3CC[C@H]4C(C)(C)C(=O)CC[C@@]45C[C@@]35CC[C@]12C)C(=O)O` (stereo not given in full), the PC50 in [5] worked out at 32.3 µM. Further, the Activity entry in [7] is given as “Non-Toxic”.

For `C=C(CC[C@@H](C)[C@H]1CC[C@@]2(C)[C@@H]3CC[C@H]4C(C)(C)[C@@H](O)CC[C@@]45C[C@@]35CC[C@]12C)[C@@H](C)C(=O)OC`, the PC50 in [5] is greater than 100 µM. Further, the Activity result in data set [7] was “Non-Toxic”.
